IC50 data for twelve compounds are collected here from ChEMBL document CHEMBL2010802, “Melodinines M-U, cytotoxic alkaloids from Melodinus suaveolens” (J Nat Prod, 2012).

Type in all cases: functional, cell-based
One test concerns A549. The test is described as follows: Cytotoxicity against human A549 cells after 48 hrs by MTT assay. To be noted: A549, 48 h. An outline of the steps:
(§1)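 Cells grown in RPMI-1640 or DMEM with 10% FBS, 5% CO2, 37 °C, at 1 × 10^5 cells/mL. Adherent lines (A-549, MCF-7, SMMC-7721, SW480) were left to attach 12 h before dosing; suspension HL-60 was seeded just before dosing. Exposed 48 h to 0.064, 0.32, 1.6, 8 and 40 μM in triplicate, with cisplatin as positive control. MTT viability read-out; IC50 by Reed and Muench method.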
(In general: Tetrazolium dyes change colour on reduction, which living cells bring about.)

Another test deals with MCF7. Put plainly: Cytotoxicity against human MCF7 cells after 48 hrs by MTT assay. The following applies: MCF7, 48 h. An outline of the steps:
as §1

The next test deals with SMMC-7721. Put plainly: Cytotoxicity against human SMMC7721 cells after 48 hrs by MTT assay. The following applies: SMMC-7721, 48 h. The procedure, abridged: as §1
The subject of a further test is SW480. Put plainly: Cytotoxicity against human SW480 cells after 48 hrs by MTT assay. The following applies: SW480, 48 h. An outline of the steps:
as §1

A further test deals with HL-60. The test is described as follows: Cytotoxicity against human HL60 cells after 48 hrs by MTT assay. The following applies: HL-60, 48 h. The procedure, abridged:
as §1

The term IC50 denotes the concentration that gives 50% inhibition.

A value given as a limit tells only on which side of the number the result lay.

Consider `CC[C@]12C=CCN3CC[C@]4(C(=C(C(=O)OC)C1)Nc1cc(OC)ccc14)[C@@H]32`, for which the half-inhibitory concentration (IC50) stood at 1 µM in the test on A549; 0.2 µM in the test with MCF7; 1.1 µM with SMMC-7721; 2.4 µM with SW480; 0.5 µM in the test with HL-60.

With `CC[C@]12C=CCN3CC[C@]4(C(=C(C(=O)OC)C1)Nc1cc(O)ccc14)[C@@H]32`, the IC50 with A549 was 17.6 µM; with MCF7 it was > 40 µM; in the test on SMMC-7721, 15.5 µM; in the test on SW480, > 40 µM; with HL-60, 6 µM.

`COC(=O)C1=C2Nc3ccccc3[C@@]23CCN2CC=C[C@@]([C@@H](C)OC(C)=O)(C1)[C@H]23`: the half-inhibitory concentration (IC50) was found to be 15.5 µM in the test on A549; 14.2 µM in the test with MCF7; 6 µM in the test with SMMC-7721; 15 µM with SW480; 5.8 µM in the test with HL-60.

Turning to `COC(=O)C1=C2Nc3cc(OC)ccc3[C@@]23CCN2CC=C[C@@]([C@@H](C)O)(C1)[C@H]23`, the IC50 worked out at 19.7 µM in the test with A549; 21.3 µM with MCF7; 16 µM in the test on SMMC-7721; 13.1 µM with SW480; 6.3 µM in the test with HL-60.

As for `CC[C@]12C=C[C@@H](CC(C)=O)N3CC[C@]4(C(=C(C(=O)OC)C1)Nc1ccccc14)[C@@H]32`, the half-inhibitory concentration (IC50) amounted to 0.6 µM in the test with A549; 0.4 µM with MCF7; 0.3 µM in the test on SMMC-7721; 0.5 µM with SW480; 0.2 µM with HL-60.

Turning to `CC[C@@]12CC(C(=O)OC)=C3Nc4ccccc4[C@@]34CCN(C[C@@H]3O[C@@H]31)[C@@H]24` [LOCHNERICINE], the IC50 was > 40 µM in the test on A549; > 40 µM in the test on MCF7; 24.7 µM in the test with SMMC-7721; > 40 µM in the test on SW480; 15.5 µM with HL-60.

In the case of `CC[C@]12C=CCN3CC[C@]4(C(=C(C(=O)OC)C1)Nc1cc(O)c(C)cc14)[C@@H]32` [MELODININE N], the IC50 in the test with A549 was determined as 18.5 µM; in the test on MCF7, 15 µM; in the test with SMMC-7721, 15.5 µM; in the test on SW480 it was 15.1 µM; with HL-60, 3.5 µM.

`CC[C@]12C=CCN3CC[C@]4(C(=C(C(=O)OC)C1)Nc1cc(O)c(COC)cc14)[C@@H]32` [MELODININE O]: the 50% inhibitory concentration (IC50) with A549 was found to be 18.2 µM; in the test with MCF7 it was 15.7 µM; in the test on SMMC-7721 it was 15.2 µM; in the test with SW480, 14.9 µM; with HL-60, 10 µM.

For the compound `CC[C@]12C=CCN3CC[C@]4(C(=C(C(=O)OC)C1)Nc1ccc(O)cc14)[C@@H]32` [MELODININE P], the IC50 in the test with A549 is > 40 µM; with MCF7, > 40 µM; in the test on SMMC-7721 it was > 40 µM; with SW480 it was > 40 µM; with HL-60 it was 28.1 µM.

Consider `COC(=O)C1=C2Nc3ccccc3[C@@]23CCN2[C@H](CC(C)=O)C=C[C@@]([C@@H](C)O)(C1)[C@H]23` [MELODININE R], for which the IC50 in the test with A549 worked out at 3.9 µM; in the test on MCF7, 1.8 µM; in the test on SMMC-7721, 3.3 µM; in the test on SW480, 1.6 µM; with HL-60, 0.7 µM.

In the case of `CC[C@@]12CC(C(=O)OC)=C3Nc4ccccc4[C@@]34CCN([C@H](CC(C)=O)[C@@H]3O[C@@H]31)[C@@H]24` [MELODININE S], the IC50 came out at 15.2 µM in the test with A549; 7 µM in the test with MCF7; 11.2 µM in the test with SMMC-7721; 13.5 µM with SW480; 4.8 µM in the test on HL-60.

Take `CC[C@]12C=CCN3CC[C@]4(C(=C(C(=O)OC)C1)Nc1ccccc14)[C@@H]32` [TABERSONINE]: the IC50 in the test on A549 turned out to be 14.7 µM; in the test on MCF7 it was 9.9 µM; in the test with SMMC-7721, 5.6 µM; with SW480, 12.1 µM; in the test on HL-60, 4.5 µM.
